ChEMBL document CHEMBL4513216, “Probing the Open Global Health Chemical Diversity Library for Multistage-Active Starting Points for Next-Generation Antimalarials” (ACS Infect Dis, 2020)

Assay: Toxicity liver stage against HepG2, at 10uM
Format: cell-based
Design: test concentration 10 uM, cell line HepG2-A16-CD81EGFP
Conditions: human, HepG2-A16-CD81EGFP cells; read-out: INHIBITION
How it was run: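 Uninfected HepG2-A16-CD81EGFP cells, 3 × 10^3 per well, 1536-well, plated on prespotted compound at 10 μM final, parasite-free screening media added to match infected plates; puromycin 10 μM positive, DMSO 0.5% negative; run in parallel with 48 h PbLuc assay at 37 °C, 5% CO2; viability by CellTiter-Glo luminescence, normalized to controls.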

Structure (SMILES): O=C1N(c2ccccc2)C[C@H]2CN(C3CCC3)CCN12
- cytotoxicity at 10 µM: 6.09%

Structure (SMILES): COc1ccc2cnn(CC(=O)NC3CCCC3)c(=O)c2c1OC
- cytotoxicity at 10 µM: -2.86%

Structure (SMILES): CC1(C)OCC2(CO1)CN(S(=O)(=O)c1ccc(Br)s1)C2
- cytotoxicity at 10 µM: -7.31%

Structure (SMILES): COc1ccc(S(=O)(=O)Nc2cnc(N(C)C)nc2)cc1
- cytotoxicity at 10 µM: -4.45%

Structure (SMILES): CC(C)NC(=O)N1CCC2(CC1)[C@@H]1CN(C(=O)N(C)C)C[C@@H]1C(=O)N2C
- cytotoxicity at 10 µM: 4.32%

Structure (SMILES): CN1C(=O)CCCC12CCCN(C(=O)c1cccc(C(F)(F)F)c1)C2 (centres undefined)
- cytotoxicity at 10 µM: 4.65%

Structure (SMILES): O=C(c1cccnc1)N1Cc2[nH]nc(COCCO)c2C1
- cytotoxicity at 10 µM: 13.3%

Structure (SMILES): COCC1CN(C(=O)c2cnc(C)cn2)Cc2ncnn2C1 (centres undefined)
- cytotoxicity at 10 µM: 2.31%

Structure (SMILES): Cc1nn(-c2ccccc2)c(C)c1CN1CCNCC1
- cytotoxicity at 10 µM: 6.19%

Structure (SMILES): Cc1nn(C)cc1-c1cc(C(F)(F)F)nc(NC2CCN(C)CC2)n1
- cytotoxicity at 10 µM: 11.7%

Structure (SMILES): COc1c(C(=O)NCc2cnn(C)c2C)nnn1Cc1ccccc1
- cytotoxicity at 10 µM: -11.3%

Structure (SMILES): O=C(NC[C@]1(O)CN(Cc2ncccc2F)C[C@H]1O)c1cc[nH]n1
- cytotoxicity at 10 µM: -6.07%

Structure (SMILES): CN1CCC(c2nnc3n2CCN(S(=O)(=O)c2ccccc2)C3)CC1
- cytotoxicity at 10 µM: -2.02%

Structure (SMILES): COc1cc2c(cc1CN1CCc3sccc3C1C)OCCO2 (centres undefined)
- cytotoxicity at 10 µM: 8.92%

Structure (SMILES): CN1CCCC1c1cncc(C(=O)NCc2ccccc2)n1 (centres undefined)
- cytotoxicity at 10 µM: -1.67%

Structure (SMILES): Cc1cc2c(=O)n3c(nc2s1)CCN(C(=O)c1scnc1C)CC3
- cytotoxicity at 10 µM: -0.774%

Structure (SMILES): CNC(=O)CCc1cc(C)nc(C2CCCN2)c1 (centres undefined)
- cytotoxicity at 10 µM: -8.49%

Structure (SMILES): CN(C)C(=O)C1CN(Cc2c[nH]cn2)CCN(C2CCOCC2)C1 (centres undefined)
- cytotoxicity at 10 µM: -5.97%

Structure (SMILES): O=C(c1ccc[nH]1)N1CCOCC12CCCC2
- cytotoxicity at 10 µM: 12.3%

Structure (SMILES): c1cnc(N2CCC(OCCN3CCCCC3)C2)nc1 (centres undefined)
- cytotoxicity at 10 µM: -47.3%

Structure (SMILES): Cc1ccc2c(c1C)OCC2NCc1ccc(C#N)cc1 (centres undefined)
- cytotoxicity at 10 µM: 25.8%

Structure (SMILES): c1ccc(-c2nccc(N3CCc4c(ncn4C4CC4)C3)n2)cc1
- cytotoxicity at 10 µM: 7.22%

Structure (SMILES): COc1ccc(Br)cc1NCC(=O)NC(C)(C#N)C1CC1 (centres undefined)
- cytotoxicity at 10 µM: 23.4%

Structure (SMILES): Cc1oc(C)c(C(=O)Nc2ccccn2)c1C
- cytotoxicity at 10 µM: -9.78%

Structure (SMILES): COCCCN1Cc2cccc(NC(=O)c3ccccc3C)c2C1
- cytotoxicity at 10 µM: 13.4%

Structure (SMILES): Cc1cc(NC(=O)N2CCN(C)CC2C)n(C)n1 (centres undefined)
- cytotoxicity at 10 µM: 9.92%

Structure (SMILES): COc1ccc(S(=O)(=O)NC(=O)c2cscn2)cc1C
- cytotoxicity at 10 µM: 6.84%

Structure (SMILES): Cc1c(C(=O)NC(C)CC(=O)c2cccs2)cnn1C (centres undefined)
- cytotoxicity at 10 µM: -8.71%

Structure (SMILES): Cc1nc2cc(=O)[nH]n2c(C)c1CNC(=O)c1cnn(C(C)(C)C)c1
- cytotoxicity at 10 µM: -4.01%

Structure (SMILES): CC(=O)NCCCSC1CCN(c2c(F)cccc2F)C1=O (centres undefined)
- cytotoxicity at 10 µM: -6.35%

Structure (SMILES): Cc1ccc(C2CCCN2S(=O)(=O)N(C)Cc2nccn2C)o1 (centres undefined)
- cytotoxicity at 10 µM: -0.787%

Structure (SMILES): NC(=O)c1cccc(NC(=O)CSc2ccc3c(c2)CCC3)c1
- cytotoxicity at 10 µM: 21.4%

Structure (SMILES): COC(=O)c1ccc(NC(=O)CN2CCCCC2C2OCCO2)cc1 (centres undefined)
- cytotoxicity at 10 µM: 42.5%

Structure (SMILES): CCc1nc(NS(=O)(=O)c2cc(C)cc(F)c2)no1
- cytotoxicity at 10 µM: 2.31%

Structure (SMILES): O=C(Nc1cccc(N2CCN(CC3CC3)CC2)c1)C1CCOC1 (centres undefined)
- cytotoxicity at 10 µM: 1.68%

Structure (SMILES): CCNc1nnc(SCC(=O)N2CCN(Cc3ccc(Cl)s3)CC2)s1
- cytotoxicity at 10 µM: 15.2%

Structure (SMILES): CN(CC(F)(F)F)C(=O)COc1nc(Cc2ccc(F)cc2)no1
- cytotoxicity at 10 µM: 9.36%

Structure (SMILES): Cc1n[nH]c(C2CN(C(=O)c3scnc3C)CCO2)n1 (centres undefined)
- cytotoxicity at 10 µM: 10.6%

Structure (SMILES): CCN(CC)C(=O)c1cc(Br)cc(S(=O)(=O)N2CCOCC2)c1F
- cytotoxicity at 10 µM: -2.43%

Structure (SMILES): Cc1noc(COCC(=O)N2CCCCC2c2nccs2)n1 (centres undefined)
- cytotoxicity at 10 µM: 6.9%

Structure (SMILES): O=C(NCC(=O)N1CC2(CCCC2)c2c(F)cccc21)C1CC1
- cytotoxicity at 10 µM: -3.47%

Structure (SMILES): CS(=O)(=O)Cc1nc(CNc2c(F)cc(F)cc2F)cs1
- cytotoxicity at 10 µM: -4.73%

Structure (SMILES): CC(C)OCCCNC(=O)Nc1cccc2ncccc12
- cytotoxicity at 10 µM: 2.96%

Structure (SMILES): COc1ccnc(NCC2CN(C3CC3)CCO2)n1 (centres undefined)
- cytotoxicity at 10 µM: -7.97%

Structure (SMILES): Cc1ccccc1C(NC(=O)Cn1cc(C2CC2)nn1)C1CC1 (centres undefined)
- cytotoxicity at 10 µM: -1.03%

Structure (SMILES): c1cc(-c2nnc(C3(c4ccc5c(c4)OCO5)CCOCC3)o2)ccn1
- cytotoxicity at 10 µM: -0.973%

Structure (SMILES): COc1ccc(Cn2nnnc2SCC2CCCN(C)C2)cc1 (centres undefined)
- cytotoxicity at 10 µM: -1.33%

Structure (SMILES): Cc1nnc(SC2CCN(c3sccc3C#N)C2=O)[nH]1 (centres undefined)
- cytotoxicity at 10 µM: 7.25%

Structure (SMILES): COc1ccc(S(=O)(=O)N2CC(CC(=O)O)c3ccccc32)cc1 (centres undefined)
- cytotoxicity at 10 µM: 6.04%

Structure (SMILES): Cc1cc(C)cc(CNc2ccc(C(=O)NC(C)CO)cc2)c1 (centres undefined)
- cytotoxicity at 10 µM: -5.48%

Structure (SMILES): Cc1cc(C(=O)N(C)C)c2c(Br)cccc2n1
- cytotoxicity at 10 µM: -6.4%

Structure (SMILES): CC(c1cc(F)ccc1F)N(C)CCS(=O)(=O)CCC(N)=O (centres undefined)
- cytotoxicity at 10 µM: -47%

Structure (SMILES): CCOCc1nnc(NCc2cccc(C)c2)o1
- cytotoxicity at 10 µM: 16.3%

Structure (SMILES): Cc1ccc(Cl)c2c1C1(NC(=O)c3cccnc3N1)C(=O)N2 (centres undefined)
- cytotoxicity at 10 µM: 11.9%
